Published values from different studies.
Protocols differ between the studies behind these lines.
Medium: PAMPA

Structure (SMILES) | conditions | Papp [×10⁻⁶ cm/s]
O=C(O)c1cc(/N=N/c2ccc(S(=O)(=O)Nc3ccccn3)cc2)ccc1O | 4 h | 0.077
Cc1c(S(=O)(=O)N2CCn3nccc3C2)cc(C(=O)NCc2cccnc2N2CCCC2)n1C | – | 27.9
CCCCOC(=O)c1ccc(O)cc1 | 5 µM, pH 7.4 | 5.68
Cc1c(S(=O)(=O)N2CCc3n[nH]cc3C2)cc(C(=O)NCc2c(F)ccc3cnn(C)c23)n1C | – | 11
C=C(CC(=O)OC)C(=O)OCOC(=O)C(C)(C)C | 10 µM, 4 h, pH 7.4 | > 10
Cc1[nH]c(C)c(S(=O)(=O)Nc2ccc(C(F)(F)F)c(Cl)c2)c1C(=O)N(C)C | – | 11
C=C(CC(=O)OCOC(=O)C(C)(C)C)C(=O)OCOC(=O)C(C)(C)C | 10 µM, 4 h, pH 7.4 | > 10
Cc1c(S(=O)(=O)N2CCc3c(cnn3C)C2)cc(C(=O)NCc2cccnc2N2CCCC2)n1C | – | 25
C=C(CC(=O)OCOC(=O)C(C)(C)C)C(=O)OC | 10 µM, 4 h, pH 7.4 | > 10
CC(C)(C)OC(=O)c1ccc(O)cc1 | 5 µM, pH 7.4 | 4.04
C=C(CC(=O)OCOC(=O)OC(C)C)C(=O)OC | 10 µM, 4 h, pH 7.4 | > 10
CCCCC(CC)COC(=O)c1ccc(O)cc1 (stereo not drawn) | 5 µM, pH 7.4 | 1.49
Cc1[nH]c(C)c(S(=O)(=O)Nc2ccc(C(F)(F)F)c(Cl)c2Cl)c1C(=O)N1CCC(F)(F)C1 | – | 0.18
Cc1c(S(=O)(=O)N2CCn3cccc3C2)cc(C(=O)NCc2cccnc2N2CCCC2)n1C | – | 27.6
CCCCCOC(=O)c1ccc(O)cc1 | 5 µM, pH 7.4 | 4.28
